From PubChem BioAssay
UBC13 inh – human UBC13 polyubiquitination inhibition; P61088; UBC13 polyubiquitin chain formation, TR-FRET; inhibition, % at 20 µM; 0.47% of 330,000 active; AID 485273; in the data active = inhibition above about 45%, passing the limit was not always enough; inconclusive = no clear call, values can overlap the other calls
T cruzi repl – blocks replication of Trypanosoma cruzi | 1.4% of 300,000 active | T. cruzi beta-gal in NIH3T3, luminescence, 90 h | inhibition, % (no concentration beside the values);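 active = mean inhibition across valid replicates above about 55%, limit read from the data; inconclusive = mean below that limit but half or more replicates reach it; inactive = mean below it, under half of replicates reach it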;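 also: signal also drops with host cell toxicity which is not excluded here; 0% = plate median of DMSO wells and 100% = zero luminescence signal; higher percent means less beta-gal luminescence so fewer parasites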
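Assay system: NIH/3T3 host cells with β-galactosidase reporter T. cruzi; input: 5,000 host fibroblasts per well; compound: single 50 nL compound addition per well in DMSO; timing: ≥90 h infection period, 3 h prior cell attachment; measured by: GalScreen β-gal luminescence, detergent lysis, 60 min; evaluation: percent inhibition of parasite-derived β-gal signal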
AI-2 QS modul – modulates the Vibrio harveyi AI-2 quorum sensing system | 0.4% of 300,000 active | activity change, % at 7.5 µM | Vibrio harveyi JMH597 AI-2 luminescence/OD600 ratio, 9 h; hits give low values; strain lacks LuxN and CqsS sensors; 0 = neutral-control median; in the data active = activity change below about -75%, passing the limit was not always enough; inconclusive = no clear call, values can overlap the other calls;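 also: luminescence divided by OD600 gain over 9 h not by final OD600 alone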
PP1 inh – counter-screen for PP5 inhibitors: inhibitors of human PP1-alpha; P62136; purified PP1alpha, OMFP fluorescence; inhibition, % at 6.7 µM; 0.9% of 320,000 active;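 active = inhibition above the mean inhibition of all tested compounds plus 3 SD, computed separately for each screening campaign, cut at about 15% in these data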
Target sequence (P62136 whole entry, looked up): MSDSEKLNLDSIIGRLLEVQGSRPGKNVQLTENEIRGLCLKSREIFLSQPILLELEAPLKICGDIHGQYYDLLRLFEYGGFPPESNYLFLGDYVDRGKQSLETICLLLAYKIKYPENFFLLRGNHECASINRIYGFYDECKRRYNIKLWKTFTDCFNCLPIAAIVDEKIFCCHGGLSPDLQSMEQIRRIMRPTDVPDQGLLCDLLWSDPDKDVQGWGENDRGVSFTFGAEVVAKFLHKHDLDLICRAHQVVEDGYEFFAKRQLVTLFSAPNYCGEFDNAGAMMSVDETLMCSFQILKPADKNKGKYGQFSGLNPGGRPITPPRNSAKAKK
p-CIP stab down – lowers stability of the mouse p/CIP coactivator protein | Q05BA5 | F442A p/CIP-EGFP cells, EGFP fluorescence, 16 h | decrease of EGFP signal, % at 10 µM | 0.01% of 290,000 active | AID 1984;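 active = EGFP signal decrease of at least 30% at 10 µM or well 3 SD below plate mean, unless failing retest; inactive = the rest, including hits failing retest or dose response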
* marks the source's active call; other numbers are inactive results; i = inactive; ? = inconclusive; nt = not tested or not shown. The list is not random: actives were taken first. Their share in the collection is about 2.8%.

SMILES	UBC13 inh	T cruzi repl	AI-2 QS modul	PP1 inh	p-CIP stab down
CCOC(=O)c1ccc(NC(=S)NN2CCN(C)CC2)cc1	-4	57*	10	-1	-31
CC1CN(C(=O)COC(=O)c2ccc(S(=O)(=O)N(C)C)cc2)CC(C)O1 (stereo unspecified)	1	-6	1	-1	-19
CCCCCC1CCC(c2n[nH]c(=S)n2C)CC1 (stereo unspecified)	-6	70*	22	1	-5
CCOC(=O)c1[nH]c2ccc(OC)cc2c1NS(=O)(=O)c1ccc(Cl)s1	-5	1	-84*	0	5
CCCCN1/C(=C/c2ccc3ccccc3[n+]2CC)Sc2ccccc21	-207	63*	27	nt	-428
CCn1cc(/C=C/c2cc[n+](C)cc2)c2ccccc21	nt	55*	13	3	-419
COc1ccc(CCNCC(O)COc2cccc(C(C)=O)c2)cc1OC (stereo unspecified)	1	56*	-1	2	15
CCc1cc(C(=O)Nc2nc(-c3ccccn3)cs2)sc1C	-30	nt	nt	16*	nt
C#CCNC(=O)C1=C[C@H](C2CC2)C[C@H](OCCCCO)O1	-2	-11	1	-1	-8
COc1ccccc1/C=C/C(=O)NCC(=O)N/N=C/c1ccccc1[N+](=O)[O-]	0	61*	3	2	-4
O=C(Nc1ncc(Cc2ccccc2Cl)s1)c1ccc(-c2cccc([N+](=O)[O-])c2)o1	-10	60*	7	-3	-2
CCCNC(=O)Cn1c(=O)/c(=C\c2ccc(-c3ccc([N+](=O)[O-])cc3)o2)s/c1=C\C(=O)C(C)(C)C	nt	5	37	-3	-381
O=C(Cn1nc(C(=O)O)c2ccccc2c1=O)Nc1cccc(S(=O)(=O)N2CCCCC2)c1	-6	nt	nt	nt	nt
CC(C)n1cc(CN2CCCC(CNS(=O)(=O)c3cccc4cccnc34)C2)cn1 (stereo unspecified)	-6	64*	-1	-4	1
Cc1ccc2sc(N3CCN(C(=O)c4ccc([N+](=O)[O-])o4)CC3)nc2c1C	-1	59*	22	-2	nt
CCCCN1C(=N)N([C@@H](C)CN2CCC[C@H]2CN2C(N)=NC[C@H]2CC(C)C)C[C@H]1Cc1ccccc1	27	nt	nt	nt	nt
COC(=O)Cc1ccc(NC(=S)N2CCC(Cc3ccccc3)CC2)cc1	-1	7	2	-1	6
COc1ccccc1[C@@H]1C(c2ccc(F)cc2)=NN(c2ccccc2)[C@H]1C(=O)N1CCOC1=O	23	4	26	3	-2
Cc1cccc(-n2nc([N+](=O)[O-])c(=NCc3cccnc3)n2O)c1	-13	55*	39	-1	-1
Cc1ccc(S(=O)(=O)Nc2nc(-c3ccc(F)cc3)cs2)cc1	-13	?	-92*	-2	9
O=C(Cc1ccccc1)NCC(=O)N/N=C/c1ccc([N+](=O)[O-])s1	-21	49	18	-1	-4
CN1CCN(S(=O)(=O)c2cccc(C(=O)Nc3sc4c(c3-c3nc5ccccc5[nH]3)CCCC4)c2)CC1	-5	58*	-12	0	0
Nc1ccc(C23CC4CC(CC(CO)(C4)C2)C3)cc1	4	0	22	2	-12
O=C(NCc1ccccn1)C(=O)Nc1cc2c3c(c1)CC(=O)N3CCC2	-5	-10	19	-4	nt
CCCCCCCCCn1c2c(c(=N)c3c1CCC3)CCCC2	41	58*	18	nt	-37
SMILES	UBC13 inh	T cruzi repl	AI-2 QS modul	PP1 inh	p-CIP stab down
CCOC(=O)c1c(CSC(=N)N)n(-c2ccc(Br)cc2)c2cc(Br)c(OC(C)=O)cc12	nt	nt	nt	nt	-6
COc1ccc(CCNC(=O)CSc2nnc3ccc(-c4ccccn4)nn23)cc1	0	-4	46	-3	nt
COc1ccc(/C=C(\C#N)C(=O)Nc2ccc3[nH]c(=O)[nH]c3c2)cc1	-5	-6	9	-2	-2
COc1ccc(N2CCN(C(=O)c3ccc4c(c3)NC(=O)C(CSCc3cccc(F)c3)N4)CC2)cc1 (stereo unspecified)	-25	6	20	33*	-15
O=[N+]([O-])c1ccc(Nc2ccccc2)c2nonc12	i	6	24	0	1
COc1ccc(/C=N/NC(=O)Cn2nnc3ccccc32)cc1OC	-15	-4	-92*	-2	-23
O=C(CN1CCCC(O)C1)N1c2ccccc2Sc2ccc(C(F)(F)F)cc21 (stereo unspecified)	6	32	10	0	-26
O=C1c2ccc3c4c(ccc(c24)C(=O)N1NC(=O)C(F)(F)F)CC3	-18	-21	25	1	-11
S=C(c1cn(CCOc2ccccc2)c2ccccc12)N1CCCC1	17	16	-9	1	-6
COC(=O)C1CCN(Cc2ccc(OCCCN3CCN(c4ccc([N+](=O)[O-])cc4)CC3)cc2)CC1	8	61*	25	0	-2
